Key:
[1] = biological target: T1, Muscarinic acetylcholine receptor (Rattus norvegicus) (UniProt P08482+P08483+P08485+P08911+P10980); assay: In vitro ability to displace [3H]oxotremorine-M from the muscarinic receptor in rat cerebral cortical membranes; format: cell membranes
How it was run: (§1)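 Rat cortical P2 membranes washed and resuspended 1/100 (wet w/v) in 20 mM HEPES pH 7.4. [3H]oxotremorine-M at 0.2-5 nM, nonspecific binding with 2 μM atropine; 40 min at 30 °C; filtration on polyethyleneimine-presoaked GF/C filters, saline wash, scintillation counting. Kapp corrected for ligand occupancy; four concentrations in triplicate; geometric mean of ≥3 determinations.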

[2] = biological target: T1, Muscarinic acetylcholine receptor (Rattus norvegicus); assay: In vitro ability to displace [3H]N-methylscopolamine from the muscarinic receptor in rat cerebral cortical membranes; format: cell membranes
How it was run: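 Rat (250-300 g) cerebral cortex crude synaptosomal-mitochondrial membranes (sucrose homogenate, 1000g then 17000g spins). [3H]NMS at 0.01–1.0 nM, nonspecific binding with 2 μM atropine; 60 min at 30 °C; GF/B filtration, saline rinses, scintillation counting. Kapp corrected for ligand occupancy; four concentrations in triplicate; geometric mean of ≥3 separate determinations.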

[3] = Ratio of Kapp(NMS)/Kapp(OXO-M)
How it was run: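 Ratio of Kapp values from displacement of [3H]NMS (0.01–1.0 nM, 60 min, 30 °C) and of [3H]oxotremorine-M (0.2-5 nM, HEPES pH 7.4, 40 min, 30 °C) in rat cortical membranes; 2 μM atropine nonspecific; each Kapp occupancy-corrected geometric mean of ≥3 determinations.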

[4] = biological target: T2, Muscarinic acetylcholine receptor M2 (Homo sapiens) (UniProt P08172); assay: In Vitro evaluation for the relative maximum against Muscarinic M2 receptor compare to carbachol; format: functional; details: Cavia porcellus
T2 sequence (whole entry): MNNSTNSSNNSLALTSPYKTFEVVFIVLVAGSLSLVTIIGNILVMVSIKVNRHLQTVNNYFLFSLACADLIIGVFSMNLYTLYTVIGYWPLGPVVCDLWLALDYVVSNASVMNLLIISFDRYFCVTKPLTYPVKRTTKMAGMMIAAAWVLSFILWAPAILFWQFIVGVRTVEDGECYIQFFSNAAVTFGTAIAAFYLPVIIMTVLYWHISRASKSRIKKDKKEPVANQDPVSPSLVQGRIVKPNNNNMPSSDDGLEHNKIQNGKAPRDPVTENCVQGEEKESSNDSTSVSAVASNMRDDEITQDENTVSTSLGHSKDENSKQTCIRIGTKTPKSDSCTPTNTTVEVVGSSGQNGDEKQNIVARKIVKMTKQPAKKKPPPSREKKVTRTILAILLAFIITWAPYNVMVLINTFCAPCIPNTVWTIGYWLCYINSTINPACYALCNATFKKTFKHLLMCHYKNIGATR
How it was run: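 Guinea pig paired atria (male, 300-400 g) in Krebs bicarbonate with 22 mM glucose, 1 g tension, electrically paced (3-4 Hz, 2-3 ms); noncumulative dose-response curves to maximum negative chronotropic effect, ≥45 min apart; maximum response expressed relative to that of carbachol.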

[5] = biological target: T3, Muscarinic acetylcholine receptor M1 (Rattus norvegicus, UniProt P08482); assay: Compound was tested in vitro for depolarizing response on the rat superior cervical ganglion (mediated by Muscarinic M1 receptor); format: functional, tissue-based
T3 sequence (P08482 whole entry): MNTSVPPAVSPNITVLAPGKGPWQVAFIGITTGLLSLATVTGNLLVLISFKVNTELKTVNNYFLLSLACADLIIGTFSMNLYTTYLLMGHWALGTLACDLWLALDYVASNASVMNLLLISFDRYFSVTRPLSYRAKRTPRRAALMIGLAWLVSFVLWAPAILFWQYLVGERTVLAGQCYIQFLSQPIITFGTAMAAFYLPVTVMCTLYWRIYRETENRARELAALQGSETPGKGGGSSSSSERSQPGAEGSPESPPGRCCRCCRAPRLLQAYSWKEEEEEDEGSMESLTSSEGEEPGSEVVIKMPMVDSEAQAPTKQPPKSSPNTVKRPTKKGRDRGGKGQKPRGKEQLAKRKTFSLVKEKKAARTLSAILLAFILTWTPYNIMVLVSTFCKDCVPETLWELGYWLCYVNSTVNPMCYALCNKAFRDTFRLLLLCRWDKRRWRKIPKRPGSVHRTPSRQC
How it was run: (§2)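 Responses related to a reference depolarizing response set at 1.0. Agonist concentration raised until response levelled off; EC50 taken as concentration giving half-maximum; at least two determinations, each ganglion from a different rat.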

[6] = biological target: T4, Muscarinic acetylcholine receptor M2 (Homo sapiens, UniProt P08172); assay: In vitro negative chronotropic effect on electrically driven guinea pig atria(mediated by Muscarinic M2 receptor); format: functional, Cavia porcellus; details: target entry is the homologue from another species
T4 sequence (P08172 whole entry): T2 sequence (whole entry)
How it was run: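 Paired atria from male guinea pigs (300-400 g) under 1 g tension in Krebs bicarbonate with 22 mM glucose, paced by field stimulation (3-4 Hz, 2-3 ms). After 60 min equilibration, noncumulative dose-response curves for negative chronotropy, each application held to maximum effect; ≥45 min between curves. EC50 from geometric mean of at least two determinations.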

[7] = biological target: T1, Muscarinic acetylcholine receptor (Rattus norvegicus); assay: In vitro ability to displace muscarinic agonist [3H]oxotremorine-M from high affinity state of the receptor in rat cerebral cortical membranes; format: cell membranes; details: Membrane; how it was run: as §1
[8] = biological target: T5, Muscarinic acetylcholine receptor M1 (Rattus norvegicus) (UniProt P08482); assay: In vitro evaluation for the relative maximum against Muscarinic M1 receptor compare to muscarine; format: functional
T5 sequence (whole entry): T3 sequence (P08482 whole entry)
How it was run: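 Maximum depolarizing response determined by raising agonist concentration until plateau, expressed relative to muscarine; responses related to a reference depolarization set at 1.0; ganglia each from a different rat.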

[9] = biological target: Muscarinic acetylcholine receptor M3 (Cavia porcellus) (UniProt Q8VH26); assay: In vitro evaluation for the relative maximum against Muscarinic M3 receptor compare to carbachol; format: functional
How it was run: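 Guinea pig ileum longitudinal muscle-myenteric plexus (male, 300-400 g), 1 g tension, Krebs bicarbonate at 37 °C; isometric tension change measured to peak; maximum response expressed as percentage of that to 1 μM carbachol.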

[10] = biological target: Muscarinic acetylcholine receptor M3 (Cavia porcellus, UniProt Q8VH26); assay: In vitro contraction of guinea pig myenteric plexus preparation (mediated by Muscarinic M3 receptor); format: functional
How it was run: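 Distal ileum longitudinal muscle-myenteric plexus strips from male guinea pigs (300-400 g) under 1 g tension in 3 mL Krebs bicarbonate, 37 °C, equilibrated ≥60 min. Isometric contraction read for ≥30 s to clear peak, ≥45 min between compounds; responses as % of 1 μM carbachol maximum. EC50 by nonlinear iterative curve fitting; geometric mean of at least four determinations.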

[11] = biological target: T3, Muscarinic acetylcholine receptor M1; assay: Compound was tested in vitro for depolarizing response on the rat superior cervical ganglion (mediated by Muscarinic M1 receptor; format: functional, tissue-based; how it was run: as §2

Chain of Muscarinic acetylcholine receptor M3 (Cavia porcellus) (Q8VH26 1-587): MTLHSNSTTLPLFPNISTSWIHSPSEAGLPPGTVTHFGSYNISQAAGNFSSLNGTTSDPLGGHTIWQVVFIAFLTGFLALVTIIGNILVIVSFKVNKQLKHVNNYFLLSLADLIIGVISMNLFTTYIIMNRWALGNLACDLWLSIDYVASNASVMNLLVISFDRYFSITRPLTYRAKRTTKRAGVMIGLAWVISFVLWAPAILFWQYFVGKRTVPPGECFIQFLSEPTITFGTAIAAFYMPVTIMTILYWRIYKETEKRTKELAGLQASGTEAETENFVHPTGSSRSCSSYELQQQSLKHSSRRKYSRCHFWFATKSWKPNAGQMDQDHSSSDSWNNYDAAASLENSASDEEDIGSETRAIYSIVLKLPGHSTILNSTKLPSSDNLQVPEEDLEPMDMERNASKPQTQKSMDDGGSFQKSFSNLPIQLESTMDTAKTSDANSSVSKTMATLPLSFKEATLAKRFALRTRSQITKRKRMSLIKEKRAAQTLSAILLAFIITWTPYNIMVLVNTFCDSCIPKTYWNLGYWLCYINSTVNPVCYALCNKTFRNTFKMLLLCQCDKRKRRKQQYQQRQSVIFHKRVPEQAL
Chain of Muscarinic acetylcholine receptor M3 (Q8VH26 whole entry): as the sequence (Q8VH26 1-587) above

SMILES | K app [1] [nM] | K app [2] [nM] | Ratio [3] | RM [4] | EC50 [5] [nM] | EC50 [6] [nM] | K app [7] [nM] | RM [8] | RM [9] | EC50 [10] [nM] | EC50 [11] [nM]
C[N+](C)(C)CCOC(N)=O | 4.9 | 22000 | 4500 | – | – | – | – | – | – | – | –
Cc1noc([C@@H]2CN3CC[C@@H]2C3)n1 | – | 370 | 1200 | 0.94 | 7 | 3.3 | 0.32 | 1.16 | 0.97 | 2.4 | –
Cc1noc([C@H]2CN3CC[C@@H]2C3)n1 | 1.6 | 2200 | 1400 | 0.96 | – | 19 | – | 0.76 | 0.93 | 16 | 90
Cc1noc([C@H]2CN3CC[C@H]2C3)n1 | 0.027 | 32 | 1200 | 0.91 | 2.4 | 0.039 | – | 0.94 | 0.91 | 0.045 | –

Source: ChEMBL document CHEMBL1125396, “Synthesis and in vitro biological profile of all four isomers of the potent muscarinic agonist 3-(3-methyl-1,2,4-oxadiazol-5-yl)-1-azabicyclo[2.2.1]heptane” (J Med Chem, 1992)
